Measurements published in ChEMBL document CHEMBL1125420, “Synthesis and biological activity of novel folic acid analogues: pteroyl-S-alkylhomocysteine sulfoximines” (J Med Chem, 1992).

Legend:
[1] = system: L1210; experiment: (§1) Inhibitory activity against growth of L1210 leukemia cells in culture; assay type: functional, cell-based; settings: Mus musculus
Method in brief: (§2)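 Murine L1210 leukemia cells, duplicate cultures, exposed to increasing concentrations alongside folic acid for 48 h at 37 °C in RPMI 1640 with 10% fetal calf serum. Cells counted; IC50 (50% inhibition of control growth) read graphically; percent inhibition also taken at 0.5 mM. Averages of two experiments run in duplicate.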

[2] = system: L1210; experiment: Compound was tested for release of tritium from 1 uM [5-3H]-dUMP into water at a con of 0.4 mM and without addition of bovine thymidylate synthase to cell suspension in absence of serine; assay type: functional, Mus musculus
Method in brief: (§3)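 L1210 cells (transplanted, harvested), partially permeabilized with dextran sulfate, at (2–5) × 10^7 cells/mL. Preincubated with cofactor 15 min at 37 °C with 0.2 mM NADPH, 1 mM serine or 7.5 mM CH2O, 2-mercaptoethanol, MgCl2, EDTA, NaF, 80 mM Tris-acetate pH 7.4. Then 1 μM [5-3H]dUMP added for 30 min. Where enzyme added, 0.016 unit per 0.15 mL suspension. Tritium in water given as % of total, background-corrected; two experiments in duplicate.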

[3] = system: L1210; experiment: Compound was tested for release of tritium from 1 uM [5-3H]-dUMP into water at a conc of 0.4 mM enzyme(bovine thymidylate synthase) was added to cell suspension in presence of CH2O; assay type: functional, Mus musculus; method in brief: as §3
[4] = system: L1210; experiment: Inhibitory activity against growth of L1210 leukemia cells in culture at 0.5 mM; assay type: functional; settings: Mus musculus; method in brief: as §2
[5] = system: L1210; experiment: Compound was tested for release of tritium from 1 uM [5-3H]-dUMP into water at a conc of 0.4 mM enzyme(bovine thymidylate synthase) was added to cell suspension in presence of serine; assay type: functional, Mus musculus; method in brief: as §3
[6] = system: L1210; experiment: Compound was tested for release of tritium from 1 uM [5-3H]-dUMP into water at a con of 0.4 mM and without addition of bovine thymidylate synthase to cell suspension in absence of CH2O; assay type: functional, Mus musculus; method in brief: as §3
[7] = system: L1210; experiment: Compound was tested for release of tritium from 1 uM [5-3H]-dUMP into water at a conc of 0.4 mM, enzyme(bovine thymidylate synthase) was added to cell suspension in presence of serine; assay type: functional, Mus musculus; method in brief: as §3
[8] = system: L1210; experiment: as §1; assay type: functional, Mus musculus; method in brief: as §2

IC50 [1] [µM] | Compound | Tritium release [2] [%] | Tritium release [3] [%] | inhibition at 500 µM [4] [%] | Tritium release [5] [%] | Tritium release [6] [%] | Tritium release [7] [%] | Inhibition [8] [%]
390 | CS(=O)(=O)CCC(NC(=O)c1ccc(NCc2cnc3nc(N)nc(O)c3n2)cc1)C(=O)O (stereo unspecified) | 3.6 | 6.7 | 78.6 | 7.8 | 4.6 | – | –
190 | C[S+](=N)([O-])CCC(NC(=O)c1ccc(NCc2cnc3nc(N)nc(O)c3n2)cc1)C(=O)O (mixture of isomers) | 3.9 | 8.3 | 76.4 | – | 5 | 9.5 | –
220 | CC[S+](=N)([O-])CCC(NC(=O)c1ccc(NCc2cnc3nc(N)nc(O)c3n2)cc1)C(=O)O (racemic) | 4.2 | 6.8 | 80.2 | 8.3 | 4.9 | – | –
270 | CCCC[S+](=N)([O-])CCC(NC(=O)c1ccc(NCc2cnc3nc(N)nc(O)c3n2)cc1)C(=O)O (racemic) | 4 | 5.8 | 75.2 | 7 | 4.4 | – | –
300 | CCC[S+](=N)([O-])CCC(NC(=O)c1ccc(NCc2cnc3nc(N)nc(O)c3n2)cc1)C(=O)O (racemic) | 4.2 | 7.3 | 75.2 | 9.2 | 4.3 | – | –
> 10000 | Nc1nc(=O)c2nc(CNc3ccc(C(=O)N[C@@H](CCC(=O)O)C(=O)O)cc3)cnc2[nH]1 [FOLIC ACID] | 19.1 | 21.8 | – | 24.1 | 20.6 | – | 33.6
